Source: PubChem BioAssay (several laboratories)
Most compounds without a hit are left out; they make up all but 2.1% or so of the library.
KLK7 zymogen act = proKLK7 zymogen activators, primary screen, biochemical, fluorescence intensity; Kallikrein-7 (Homo sapiens), P49862; purified proKLK7, EDANS-DABCYL substrate fluorescence; 100% is mature enzyme control, 0% vehicle; activation, % at 7 µM; hit rate 0.9% among 370,000;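 active means activation above the mean of all tested compounds plus 3 SD, computed per campaign excluding outliers beyond control limits, cut at about 13% in these data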
Runt-SMMHC FRET = inhibitors of RUNX1 Runt–CBFb-SMMHC binding, primary screen, biochemical, FRET, Cerulean-Runt, Venus-CBFb-SMMHC, uHTS | Runt-related transcription factor 1 (Homo sapiens) + Core-binding factor subunit beta … | Cerulean-Runt/Venus-CBFb-SMMHC FRET ratio 530/480, 1 h | inhibition, % at 20 µM | hit rate 0.74% among 220,000 | AID 1434, 2008;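 active means mean inhibition across duplicate retests at 20 µM reaching about 50%, limit read from the data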;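 further: inhibitors lower the FRET ratio by blocking Runt binding to CBFb-SMMHC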
Target sequence (Q01196 whole entry, looked up): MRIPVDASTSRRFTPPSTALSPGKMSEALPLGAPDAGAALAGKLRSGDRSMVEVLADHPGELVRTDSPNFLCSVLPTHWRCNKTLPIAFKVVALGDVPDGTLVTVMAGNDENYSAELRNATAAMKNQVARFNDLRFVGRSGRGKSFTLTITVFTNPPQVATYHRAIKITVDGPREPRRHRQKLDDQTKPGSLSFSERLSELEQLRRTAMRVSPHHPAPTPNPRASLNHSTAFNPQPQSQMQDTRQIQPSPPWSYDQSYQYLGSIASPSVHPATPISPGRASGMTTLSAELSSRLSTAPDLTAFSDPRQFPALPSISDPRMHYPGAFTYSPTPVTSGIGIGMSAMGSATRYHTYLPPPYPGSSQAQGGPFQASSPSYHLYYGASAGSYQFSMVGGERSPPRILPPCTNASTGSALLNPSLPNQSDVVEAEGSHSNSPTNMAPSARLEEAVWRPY
Target sequence (Q13951 whole entry, looked up): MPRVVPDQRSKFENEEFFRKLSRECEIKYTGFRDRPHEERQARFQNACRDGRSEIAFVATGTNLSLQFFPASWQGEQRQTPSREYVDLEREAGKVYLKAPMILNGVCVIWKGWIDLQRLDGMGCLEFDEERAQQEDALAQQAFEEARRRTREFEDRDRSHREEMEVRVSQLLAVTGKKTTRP
Runt-CBFb FRET = inhibitors of RUNX1 Runt–CBFb binding, primary screen, biochemical, FRET, Cerulean-Runt, Venus-CBFb, uHTS; Cerulean-Runt/Venus-CBFb FRET ratio 530/480, 1 h; hit rate 0.46% among 220,000; inhibition, % at 20 µM;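 active means inhibition over about 50% at 20 µM in the single-dose screen, limit read from the data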
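test system = Cerulean-Runt domain fusion protein, energy donor | probe or stimulus = Venus-CBFb binding partner, 100 nM | incubation = two 1 h room-temperature incubations shielded from light | detection = fluorescence energy transfer, 422 nm excitation, 530/480 nm emission | measure = loss of energy transfer signal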
MEX-5 binding = MEX-5 zinc finger RNA-binding disruptors – biochemical, C. elegans, fluorescence polarization, MLPCN library, primary screen; Zinc finger protein mex-5 (Caenorhabditis elegans), Q9XUB2; MEX-5/FITC-TCR2 RNA binding; stronger effect = lower value; activity score (negative = inhibition of binding), % at 10 µM; hit rate 0.38% among 300,000; AID 1832, 2009;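 active means inhibition past about -25% in most replicates, and total fluorescence under double the plate's negative control median, limit read from the data; inconclusive means replicates evenly split on the limit, or fluorescence at least double controls; inactive means too little inhibition in most replicates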
RanGTP-Impb inh = inhibitors of RanGTP-importin-beta interaction, primary screen, biochemical, FRET, CFP-Ran, YFP-importin-beta, homogeneous; Ran GTPase (GTP-bound) - importin-beta complex; hit rate 1.1% among 300,000; cell-free CFP-Ran/YFP-importin-beta FRET ratio; inhibition, % (no concentration beside the values);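 active means more than half of the replicate wells show a fall in the fluorescence ratio signal beyond about 16%, limit read from the data, passing the limit was not always enough; inconclusive means exactly half of the replicate wells pass the set limit; inactive means fewer than half of replicates pass the limit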
Numbers stand for hits; - = inactive; ? = inconclusive; . = not tested or not shown.

SMILES	KLK7 zymogen act	Runt-SMMHC FRET	Runt-CBFb FRET	MEX-5 binding	RanGTP-Impb inh
Cc1cc(C(=O)O)ccc1-c1ccc(/C=C2\NC(=O)N(Cc3ccc(F)cc3)C2=O)o1	-	80.3	115.9	?	64.9
O=C(CN1CCN(c2ccccc2)CC1)Nc1ccccc1C(F)(F)F	-	-	79.5	-	-
CN(C)c1ccc(C=Cc2nccc3ccccc23)cc1	-	.	.	.	.
COCC(=O)N1CCCN(c2nc3c(C)cccc3cc2C#N)CC1	-	-	-	-	57.4
COc1ccc2[nH]c3c(c2c1)CCNC3c1ccc([N+](=O)[O-])o1 (configuration not stated)	-	.	.	-50.3	-
CCOc1ccccc1N1C(=O)CC(N(O)c2ccccc2)C1=O (configuration not stated)	67	-	-	-	-
CCN1CCN(C(=O)CSc2cc(=O)n(CC)c3ccccc23)CC1	-	-	-	-	37
COC(=O)c1c(NC(=O)CC2Nc3ccccc3NC2=O)sc(C)c1C (configuration not stated)	-	-	-	-32	-
Oc1ccc(N=C/C=C/c2ccc(Br)cc2)cc1-c1nc2ccccc2s1	.	-	-	-	38.4
CCOC(=O)Cn1c2ccc(OC)cc2c2nc3ccccc3nc21	-	-	-	-102	-
CC(C)C[C@H]1CNC(=O)C(=O)N1C[C@@H]1CCCN1C[C@H](Cc1ccccc1)N1C[C@H](Cc2ccccc2)N(CCc2ccccc2)C(=O)C1=O	-	.	.	.	.
CC(C)S(=O)(=O)C1=NSC2=NC(=O)/C(=C\c3ccc(-c4ccccc4)o3)C(=N)N21	-	82	-	-	?
COc1ccc(OC)c(NC(=O)C2(C)CCN2CCc2ccccc2)c1 (configuration not stated)	-	.	.	.	.
CCc1cc(C(=O)c2ccc(Br)cc2)c(NC(=O)CN(CC)CC)s1	-	.	.	-	-
CC1(C(=O)Nc2cccc(Oc3ccccc3)c2)CCN1C1Cc2ccccc2C1 (configuration not stated)	-	.	.	.	.
CCOc1ccc(-c2csc(NC(=O)CSCC(=O)O)n2)c2ccccc12	-	97	-	-	-
CCOC(=O)CN1CCCc2nc(C)c(C)cc21	29	.	.	.	.
N#CC1(C#N)C(c2ccccc2)OC23CCCCCC2C1(C#N)C(=N)O3 (configuration not stated)	-	80	-	-	?
COc1ccc2nc(NCCNC(=S)NCCCN3CCOCC3)c(C#N)cc2c1	-	93	-	-	-
O=C(c1ccc(COc2ccc(F)cc2)o1)n1cccn1	-	-	-	-	-
CCOC(=O)N1CCc2c(sc(NC(=O)c3ccc(S(=O)(=O)N4CCCC4)cc3)c2C#N)C1	-	-	-	-	-
COC(=O)c1sc2nc(C)cc(C)c2c1N	-	-	-	-	-
Cc1cc2n(n1)C(c1c[nH]c3ccccc13)Nc1ccccc1-2 (configuration not stated)	.	-	-	-32.0	-
CCOCCOC(=O)c1[nH]c2c(c1C)C(=O)CC(c1cccs1)C2 (configuration not stated)	-	-	-	-	-
COc1cc([N+](=O)[O-])ccc1N/C=C/C(=O)c1cccs1	-	-	-	-	26.5
SMILES	KLK7 zymogen act	Runt-SMMHC FRET	Runt-CBFb FRET	MEX-5 binding	RanGTP-Impb inh
COc1ccc(/C=C/C(=O)c2cc(Cl)ccc2O)c(OC)c1	-	-	-	-	-
CCCn1nc(NC(=O)c2cccs2)c2cc3ccc(C)cc3nc21	-	51	-	-	54
O=S(=O)(Cc1ccccc1)N1CCN(Cc2ccc3c(c2)OCO3)CC1	-	-	-	-	159
NC(=O)c1ccccc1OCC(=O)NS(=O)(=O)c1ccc(Cl)cc1	-	-	-	-	-
CCOCCCNC(=S)N1CCCN(c2nc3c(C)c(C)ccc3cc2C#N)CC1	-	.	.	-	50.9
N#Cc1c(N)nc2c3c(sc(=N)c2c1N)NC(=O)CC3c1c(F)cccc1Cl (configuration not stated)	-	-	-	-	84.8
Cc1ccc(-c2cc(-c3ccccc3)c3c(N)c(S(C)(=O)=O)sc3n2)cc1	-	89	-	-	-
Cc1sc2ncnc(SCC(=O)N3CCCC(C(F)(F)F)C3)c2c1C (configuration not stated)	-	.	.	-	-
COCCn1c(CCC(=O)O)ccc1-c1cccs1	-	55.1	-	-	-
COc1cc(OC)cc(-c2noc([C@@H]3O[C@H](CO)[C@H](O)[C@H](O)[C@H]3O)n2)c1	-	.	.	.	.
CCCCCCNC(=O)C(C#N)c1nc2ccccc2nc1N1CCOCC1 (configuration not stated)	-	-	-	?	-
COCCCNC(=O)C[C@H]1C[C@@]2(C(=O)OC)C(=C[C@H](C3CCCC3)O[C@@H]2C)N(CCc2ccc(OC)c(OC)c2)C1=O	-	.	.	.	.
CC1CN(Cc2c(O)ccc3c2oc(=O)c2ccccc23)CC(C)O1 (configuration not stated)	-	-	-	-29	-
CCOc1ccccc1C(=O)N[C@H](C(=O)OCC(=O)Nc1nnc(-c2ccccc2)o1)C(C)C	-	.	.	.	.
CCN(CC)c1ccc(/C=C(\C#N)C(=O)NCc2ccccc2)cc1	.	59.0	79.2	-	109.1
COc1ccc(OCCCn2cc(/C=C3/C(=N)N4C=C(C)SC4=NC3=O)c3ccccc32)cc1	-	-	-	-	-
COc1ccc2c(c1)c1nc3ccccc3nc1n2Cc1ccc(OC)c(OC)c1	-	-	-	-26	-
Cc1ccc(C(=O)NCCc2nnc3ccc(NCc4ccc5c(c4)OCO5)nn23)cc1	-	.	.	-	-
Cc1cccc(CN2CCc3c(OCC(=O)N4CCCc5ccccc54)cccc3C2=O)c1	-	-	-	-	22
O=C(NCc1ccccc1)c1ccc(NC(=O)C2CCCO2)cc1 (configuration not stated)	-	.	.	-	-
CN(C)CCCNC(=O)c1cccc(-c2ccc3nccn3c2)c1	-	.	.	.	.
CNC(=O)COC(=O)c1cc(-c2ccco2)nc2ccccc12	130.5	-	-	-	-
O=C(O)c1cc(-c2ccc(/C=N/Nc3ccc([N+](=O)[O-])cn3)o2)ccc1Cl	-	-	-	-72	-
